The full list was thinned out, with hits kept by preference.
UPR XBP1 act = activators of adaptive XBP1 UPR arm, primary screen, cell-based, CHO-XBP1 luciferase reporter, luminescence, uHTS; IRE1-XBP1 UPR activation; percent of tunicamycin response, DMSO as zero; activation, % at 20 µM; hit rate 0.33% among 330,000; AID 463104, 2010;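 active = versus positive control, 20 µM dose yields 30% or more activation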;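 also: 100% = tunicamycin at 10 µg/mL and 0% = DMSO only wells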
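assay system = CHO-XBP1 luciferase reporter cells | amount = 1000 cells/well | buffer or medium = F12 plus 10% FBS | compound dosing = single point, 20 µM final compound, 1% DMSO | incubation = 16-18 h cell attachment at 37 °C, then 6 h compound exposure | detection = Steady-Glo luminescence read | controls = tunicamycin 10 µg/mL and vehicle-only wells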
CHOP UPR activ = activators of apoptotic CHOP UPR arm, primary screen, cell-based, CHO-CHOP luciferase reporter, luminescence, uHTS | AID 449763, 2010 | hit rate 0.34% among 330,000 | UPR activation; percent of tunicamycin response over DMSO baseline | activation, % at 10 µM;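 active = at 10 µM dose, activation of 40% or more, normalized to positive control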;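 also: 100% = tunicamycin at 10 µg/mL and 0% = DMSO alone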
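Test system: CHO CHOP reporter cells. Input: 500 CHO-CHOP cells per well. Medium: F12 with 10% FBS. Technique: luciferase luminescence. Measure: percent activation relative to tunicamycin control. Dosing: 10 µM compound, 0.5% DMSO. Timing: 16-18 h cell attachment, then 6 h compound exposure, 37 °C.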
Cardio protect = cardioprotection against H2O2-induced cell death, primary screen, uHTS, H9c2 cells, ATPLite luminescence; H9c2 cardiomyocytes, H2O2 injury protection, 2 h; protection from H2O2 cell death, % at 20 µM; hit rate 0.63% among 360,000;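 active = compounds giving at least 50% protection of heart cells from peroxide-induced death in the single-dose screen, raw or plate-pattern-corrected value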;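 also: 0% = DMSO wells with peroxide and 100% = DMSO wells without peroxide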
CHOP inh = inhibitors of CHOP promoter induction, primary screen, cell-based, unfolded protein response, luciferase reporter | inhibition, % at 10 µM | CHO-K1 CHOP-promoter luciferase, tunicamycin-induced, 15-18 h | hit rate 3.8% among 220,000 | AID 2732, 2010;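 active = compounds that reduced the stress-induced luciferase reporter signal by more than about 70% of percent inhibition, limit read from the data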;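 also: 0% = tunicamycin plus vehicle and 100% = wells without tunicamycin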
iPSC survival up = enhancers of single-cell hiPSC survival, primary screen, ATPlite luminescence. 100% = ROCK inhibitor wells, 0% = DMSO. survival enhancement, % at 20 µM. hit rate 0.044% among 360,000; in the data active = survival enhancement above about 18%;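 also: cells exposed to compounds for 16 hours before the ATP read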
An asterisk follows results filed as active; · = no result shown.

SMILES	UPR XBP1 act	CHOP UPR activ	Cardio protect	CHOP inh	iPSC survival up
O=C1CC(O)(C(F)(F)F)Oc2c1ccc1ccccc21 (stereo not given)	2	0	-9	89*	0
N#Cc1c(NC(=O)CSc2ncn[nH]2)sc2c1CCCC2	-2	-6	-33	78*	0
CN(C(=O)Nc1ccc(Cl)cc1Cl)[C@H]1c2cc(Br)ccc2OC[C@H]1CO	-2	-1	-1	89*	-3
O=C(c1ccc(CSc2ccc(Cl)cc2)o1)N1CCOCC1	·	·	-1	·	1
COc1ccc2oc(C(=O)OC/C(O)=C(\C#N)c3nc4ccccc4[nH]3)c(C)c2c1	0	-1	23	95*	0
O=C(/C=C/c1ccc(Cl)c([N+](=O)[O-])c1)Nc1cccnc1	0	1	50*	-1	0
CCN(CC)C(=O)Cn1cc(C(=O)C(=O)Nc2ccc3c(c2)OCO3)c2ccccc21	·	·	-13	·	-3
Cc1cccc(NC(=O)c2cc(NC(=O)C3CCCCC3C(=O)O)ccc2N2CCCCC2)c1 (stereo not given)	0	2	0	77*	0
O=C(CCCN1C(=O)/C(=C/c2ccccc2Cl)SC1=S)NNC(=O)c1cccnc1	-5	-2	-5	53	-1
COc1ccc(NS(=O)(=O)c2ccc3c(c2)Cc2ccccc2-3)cn1	-4	-3	-16	95*	1
O=C(CCC(=O)c1ccc(F)cc1)Nc1cc(Cl)cc(Cl)c1	2	0	-3	84*	2
O=C(CCn1c2c(c3ccccc31)CCCC2)NNC(=O)c1cccc([N+](=O)[O-])c1	-3	-2	0	26	1
CCc1nc2ccc(C(=O)NCc3ccc4c(c3)OCO4)cn2c1N(C)Cc1ccc(OC)cc1	·	·	4	·	-2
CCOC(=O)C1CC2=C(CC(C)(C)CC2=O)N(CCOC)C1=O (stereo not given)	·	·	5	·	0
CCCS(=O)(=O)NC(=O)C1(C)CCN(C(=O)c2cccs2)C1 (stereo not given)	·	·	-2	·	4
COc1cc([N+](=O)[O-])ccc1NC(=S)Nc1cc(C(=O)OC(C)C)cc(C(=O)OC(C)C)c1	0	15	-10	85*	1
CCOC(=O)Cc1csc(Nc2ccc(Cl)cc2)n1	3	2	-16	-16	-2
CCCC#Cc1ccc2c(c1)O[C@H](CN(C)C(=O)CC1CC1)[C@H](C)CN([C@@H](C)CO)S2(=O)=O	·	·	-3	·	1
CNC(=S)Nc1cc(C(F)(F)F)ccc1Cl	-2	-2	0	-5	0
CC1=C(C(=O)OCC(C)C)C(c2cccc(F)c2)N2C(=O)C(C)SC2=N1 (stereo not given)	-5	-3	3	78*	3
COc1cccc(-c2oc3c(c2C(=O)OCCN(C)C)C(O)CCC3)c1 (stereo not given)	·	·	·	·	1
COc1ccc(-c2csc(NC(=O)CCn3cnc4ccccc4c3=O)n2)cc1OC	9	1	58*	52	1
CCOc1ccc(S(=O)(=O)N2CCC(C(=O)Nc3ccccc3N3CCCC3)CC2)cc1	·	·	-5	·	0
CC1=C(C(=O)OC(C)C)C(c2ccccc2Cl)CC(=O)N1 (stereo not given)	-4	-1	-5	76*	-3
NC(=O)CC(NC(=O)Cc1ccc(Cl)cc1)c1ccc(NCC2CC2)c([N+](=O)[O-])c1 (stereo not given)	0	-1	0	2	-1
SMILES	UPR XBP1 act	CHOP UPR activ	Cardio protect	CHOP inh	iPSC survival up
CC(C)[C@@H]1Cc2[nH][nH]c(=O)c2[C@H](c2ccc(F)cc2)O1	·	·	·	·	0
O=C1/C(=C\c2ccco2)CCC/C1=C\c1ccco1	4	4	-6	87*	0
O=C(COc1cccc2c1CCNC2=O)Nc1ccc(Cl)cc1	-1	1	64*	·	0
O=C(N/N=C\c1ccccn1)C1COc2cc3ccccc3cc2O1 (stereo not given)	-1	-4	86*	72*	-1
COc1cccc(-c2cnc(C(O)c3ccc(Cl)cc3)[nH]2)c1 (stereo not given)	·	·	-7	·	-1
O=C(CSc1nnnn1-c1cccc2ccccc12)Nc1ccc(N2CCOCC2)c(Cl)c1	1	-3	-7	71*	3
CC(C)C[C@@H]1CC2=C(C(=O)OC(C)(C)O2)[C@H](CCc2ccccc2)O1	·	·	·	·	-1
O=C(COC(=O)c1ccc([N+](=O)[O-])o1)Nc1ccc(N2CCOCC2)cc1	3	0	52*	·	3

Screens as filed in PubChem.
